From ChEMBL document CHEMBL5154796, “Chemical synthesis and pharmacological properties of heparin pentasaccharide analogues” (Eur J Med Chem, 2022)
Calls of active or inactive are those of the source. The rule behind the calls is not given here.

Legend:
Rattus norvegicus [1] = test: Antithrombotic activity in Sprague-Dawley rat model of blood stasis-induced venous thrombosis assessed as inhibition of thrombosis rate at 100 nmol/kg, sc measured after 1 hr; assay type: functional, organism-based
How it was run: (§1)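 Male SD rats given 100 nmol/kg s.c.; at 1 or 3 h, anesthetized with 10% chloral hydrate ([…]). Vena cava loosely ligated, collaterals tied, 2% rabbit thromboplastin given i.v., stasis 20 s later and held 20 min. Thrombus removed, dried 24 h at 50 °C, weighed; inhibition versus saline group; n = 6, mean ± SEM.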

[2] = AUC (0 to infinity) in Sprague-Dawley rat at 100 nmol/kg, sc; assay type: ADME; parameters: time infinity, dose 100 nmol/kg, route sc; conditions: in vivo; for AUC(0-inf): Sprague-Dawley, 100 nmol/kg
How it was run: (§2)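 Plasma level read from anti-FXa activity against a standard curve built by spiking pooled rat platelet-poor plasma with graded compound. Noncompartmental analysis; n = 4-6, mean ± SEM.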

[3] = AUC (0 to 32 hrs) in Sprague-Dawley rat at 100 nmol/kg, sc measured after 32 hrs; assay type: ADME, organism-based; parameters: time 32 hrs, dose 100 nmol/kg, route sc; conditions: in vivo; how it was run: as §2
Plasma [4] = test: Anticoagulant activity in human plasma assessed as prolongation of activated partial thromboplastin time by measuring concentration required to double APTT incubated for 3 mins by coagulometer analysis; assay type: functional; conditions: 0.05 h
How it was run: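 Standard human plasma (45 µL) plus sample (5 µL), 2 min at 37 °C, then APTT reagent for 3 min, then CaCl2; clotting time read on a coagulometer. Clotting time versus concentration fitted linearly; EC2.0 is the concentration doubling clotting time. Run in duplicate.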

Plasma [5] = test: Anticoagulant activity in human plasma assessed as prolongation of prothrombin time by measuring concentration required to double PT incubated for 3 mins by coagulometer analysis; assay type: functional; conditions: dose 128 µg/ml, 0.05 h
Plasma [6] = test: Anticoagulant activity in human plasma assessed as prolongation of thrombin time by measuring concentration required to double TT incubated for 3 mins by coagulometer analysis; assay type: functional; conditions: 0.05 h
Coagulation factor X [7] = molecular target: T1, Coagulation factor X (Homo sapiens, UniProt P00742); test: Inhibition of coagulation factor Xa (unknown origin) using chromogenic substrate incubated for 7 min in presence of antithrombin by absorbance based assay
Coagulation factor X [8] = molecular target: T1, Coagulation factor X; test: Inhibition of heparin binding to factor 10a using chromogenic substrate incubated for 7 min by absorbance based assay
Plasma [9] = test: Anticoagulant activity in human platelet poor plasma assessed as inhibition of thrombin generation incubated for 3 mins by calibrated automated thrombogram analysis; assay type: functional, cell-free; conditions: 0.05 h
How it was run: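 Thrombin generation triggered in human platelet-poor plasma by a phospholipid/tissue factor reagent, monitored by calibrated automated thrombogram with readings every 15 s. Total thrombin taken as area under the thrombin-time curve; IC50 from dose-response. Triplicate.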

[10] = Tmax in Sprague-Dawley rat at 100 nmol/kg, sc; assay type: ADME; conditions: in vivo; how it was run: as §2
[11] = Cmax in Sprague-Dawley rat at 100 nmol/kg, sc; assay type: ADME; parameters: dose 100 nmol/kg, route sc; conditions: in vivo; how it was run: as §2
[12] = Half life in Sprague-Dawley rat at 100 nmol/kg, sc; assay type: ADME; conditions: in vivo; how it was run: as §2
[13] = Clearance in Sprague-Dawley rat at 100 nmol/kg, sc; assay type: ADME; conditions: in vivo; how it was run: as §2
[14] = Volume of distribution in Sprague-Dawley rat at 100 nmol/kg, sc; assay type: ADME; conditions: in vivo; how it was run: as §2
Rattus norvegicus [15] = test: Antithrombotic activity in Sprague-Dawley rat model of blood stasis-induced venous thrombosis assessed as inhibition of thrombosis rate at 100 nmol/kg, sc measured after 1 hr relative to control; assay type: functional; how it was run: as §1
Rattus norvegicus [16] = test: Antithrombotic activity in Sprague-Dawley rat model of blood stasis-induced venous thrombosis assessed as inhibition of thrombosis rate at 30 nmol/kg, sc measured after 2 hrs relative to control; assay type: functional
How it was run: (§3)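 Stasis/thromboplastin vena cava model in male SD rats 2 h after s.c. dosing at 30, 100 or 300 nmol/kg. Thrombus dried 24 h at 50 °C and weighed, then expressed as % of mean thrombus mass in the saline group (100% = no inhibition); n = 8-10, mean ± SEM.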

Rattus norvegicus [17] = test: Antithrombotic activity in Sprague-Dawley rat model of blood stasis-induced venous thrombosis assessed as inhibition of thrombosis rate at 100 nmol/kg, sc measured after 2 hrs relative to control; assay type: functional; how it was run: as §3
Rattus norvegicus [18] = test: Antithrombotic activity in Sprague-Dawley rat model of blood stasis-induced venous thrombosis assessed as inhibition of thrombosis rate at 300 nmol/kg, sc measured after 2 hrs relative to control; assay type: functional; how it was run: as §3
Rattus norvegicus [19] = test: Antithrombotic activity in Sprague-Dawley rat model of blood stasis-induced venous thrombosis assessed as inhibition of thrombosis rate at 100 nmol/kg, sc measured after 3 hrs; assay type: functional, organism-based; how it was run: as §1
Mus musculus = test: Antithrombotic activity in mouse model of tail-bleeding assessed as increase in blood loss at 2000 nmol/kg, sc; assay type: functional, organism-based
How it was run: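 Mouse tail-cut bleeding: 2000 nmol/kg s.c., tail cut 1.5 h after dosing, blood loss measured in µL; normal saline negative control; n ≥ 6, mean ± SEM, one-way ANOVA.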

T1 sequence (P00742 41-179 limits assumed): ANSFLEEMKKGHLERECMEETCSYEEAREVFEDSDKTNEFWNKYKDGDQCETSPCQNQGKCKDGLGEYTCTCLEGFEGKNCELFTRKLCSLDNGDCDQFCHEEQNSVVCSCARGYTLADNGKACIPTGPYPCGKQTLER
T1 sequence (P00742 235-488 limits assumed): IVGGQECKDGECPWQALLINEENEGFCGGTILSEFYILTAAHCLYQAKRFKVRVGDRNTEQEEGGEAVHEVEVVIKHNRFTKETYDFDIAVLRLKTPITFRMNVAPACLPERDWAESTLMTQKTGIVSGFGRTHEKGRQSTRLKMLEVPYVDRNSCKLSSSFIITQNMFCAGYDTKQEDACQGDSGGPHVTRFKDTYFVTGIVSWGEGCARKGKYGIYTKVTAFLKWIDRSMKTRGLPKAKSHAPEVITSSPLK

## CO[C@H]1O[C@H](COS(=O)(=O)[O-])[C@@H](O[C@@H]2O[C@@H](C(=O)[O-])[C@@H](O[C@H]3O[C@H](COS(=O)(=O)[O-])[C@@H](O[C@@H]4O[C@H](C(=O)[O-])[C@@H](O[C@H]5O[C@H](COS(=O)(=O)[O-])[C@@H](O)[C@H](O)[C@H]5NS(=O)(=O)[O-])[C@H](O)[C@H]4O)[C@H](OS(=O)(=O)[O-])[C@H]3NS(=O)(=O)[O-])[C@H](O)[C@H]2OS(=O)(=O)[O-])[C@H](O)[C@H]1NS(=O)(=O)[O-].[Na+].[Na+].[Na+].[Na+].[Na+].[Na+].[Na+].[Na+].[Na+].[Na+] [FONDAPARINUX SODIUM]
Rattus norvegicus [1]
  inhibition: Active
[2]
  AUC(0-inf): 1120 ng·h/mL
[3]
  AUC(0-t) at 32 h: 1070 ng·h/mL
Plasma [4]
  EC: 51.2 µM
Plasma [5]
  EC: >128 µg/mL
Plasma [6]
  2TT: >128 µg/mL
Coagulation factor X [7]
  IC50: 99.6 nM
Coagulation factor X [8]
  IC50: 1910 nM
Plasma [9]
  IC50: 14500 nM
[10]
  Tmax: 0.6 h
[11]
  Cmax: 519 ng/mL
[12]
  half-life: 1.2 h
[13]
  CL/F: 3.98 mL/min/kg
[14]
  Vd: 0.097 L/kg
Rattus norvegicus [15]
  inhibition in vivo at 0.1 µmol/kg: 55.7%
Rattus norvegicus [16]
  inhibition in vivo at 0.03 µmol/kg: < 15%
Rattus norvegicus [17]
  inhibition: Active
Rattus norvegicus [18]
  inhibition in vivo at 0.3 µmol/kg: 59.3%

## CO[C@H]1O[C@H](COS(=O)(=O)[O-])[C@@H](O[C@@H]2O[C@@H](C(=O)[O-])[C@@H](O[C@H]3O[C@H](COS(=O)(=O)[O-])[C@@H](O[C@@H]4O[C@H](C(=O)[O-])[C@@H](O[C@H]5O[C@H](COS(=O)(=O)[O-])[C@@H](O)[C@H](OS(=O)(=O)[O-])[C@H]5OS(=O)(=O)[O-])[C@H](OC)[C@H]4O)[C@H](OS(=O)(=O)[O-])[C@H]3OS(=O)(=O)[O-])[C@H](OC)[C@H]2OS(=O)(=O)[O-])[C@H](OS(=O)(=O)[O-])[C@H]1OS(=O)(=O)[O-].[Na+].[Na+].[Na+].[Na+].[Na+].[Na+].[Na+].[Na+].[Na+].[Na+].[Na+].[Na+]
Rattus norvegicus [1]
  inhibition: Active
[2]
  AUC(0-inf): 6750 ng·h/mL
[3]
  AUC(0-t) at 32 h: 6350 ng·h/mL
Plasma [4]
  EC: 33.05 µM
Plasma [5]
  EC: >128 µg/mL
Plasma [6]
  2TT: >128 µg/mL
Coagulation factor X [7]
  IC50: 94.7 nM
Coagulation factor X [8]
  IC50: 779 nM
Plasma [9]
  IC50: 12400 nM
[10]
  Tmax: 1 h
[11]
  Cmax: 1250 ng/mL
[12]
  half-life: 4.8 h
[13]
  CL/F: 0.633 mL/min/kg
[14]
  Vd: 0.183 L/kg
Rattus norvegicus [16]
  inhibition in vivo at 0.03 µmol/kg: 39.5%
Rattus norvegicus [17]
  inhibition: Active
Rattus norvegicus [18]
  inhibition: Active

## CO[C@H]1O[C@H](COS(=O)(=O)[O-])[C@@H](O[C@@H]2O[C@@H](C(=O)[O-])[C@@H](O[C@H]3O[C@H](COS(=O)(=O)[O-])[C@@H](O[C@@H]4O[C@H](C(=O)[O-])[C@@H](O[C@H]5O[C@H](COS(=O)(=O)[O-])[C@@H](OC)[C@H](OS(=O)(=O)[O-])[C@H]5OS(=O)(=O)[O-])[C@H](OC)[C@H]4OC(C)=O)[C@H](OS(=O)(=O)[O-])[C@H]3OS(=O)(=O)[O-])[C@H](OC)[C@H]2OS(=O)(=O)[O-])[C@H](OS(=O)(=O)[O-])[C@H]1OS(=O)(=O)[O-].[Na+].[Na+].[Na+].[Na+].[Na+].[Na+].[Na+].[Na+].[Na+].[Na+].[Na+].[Na+]
Rattus norvegicus [19]
  inhibition: Active
[2]
  AUC(0-inf): 15100 ng·h/mL
[3]
  AUC(0-t) at 32 h: 12800 ng·h/mL
Plasma [4]
  EC: 32.47 µM
Plasma [5]
  EC: >128 µg/mL
Plasma [6]
  2TT: >128 µg/mL
Coagulation factor X [7]
  IC50: 88.8 nM
Coagulation factor X [8]
  IC50: 1130 nM
Plasma [9]
  IC50: 14800 nM
[10]
  Tmax: 2 h
[11]
  Cmax: 1140 ng/mL
[12]
  half-life: 15.1 h
[13]
  CL/F: 0.283 mL/min/kg
[14]
  Vd: 0.136 L/kg
Rattus norvegicus [16]
  inhibition in vivo at 0.03 µmol/kg: 33.2%
Rattus norvegicus [17]
  inhibition: Active
Rattus norvegicus [18]
  inhibition: Active
Mus musculus
  Activity: Active

## CO[C@H]1O[C@H](COS(=O)(=O)[O-])[C@@H](O[C@@H]2O[C@@H](C(=O)[O-])[C@@H](O[C@H]3O[C@H](COS(=O)(=O)[O-])[C@@H](O[C@@H]4O[C@H](C(=O)[O-])[C@@H](O[C@H]5O[C@H](COS(=O)(=O)[O-])[C@@H](O)[C@H](O)[C@H]5OS(=O)(=O)[O-])[C@H](OC)[C@H]4O)[C@H](OS(=O)(=O)[O-])[C@H]3OS(=O)(=O)[O-])[C@H](OC)[C@H]2OS(=O)(=O)[O-])[C@H](OS(=O)(=O)[O-])[C@H]1OS(=O)(=O)[O-].[Na+].[Na+].[Na+].[Na+].[Na+].[Na+].[Na+].[Na+].[Na+].[Na+].[Na+]
[2]
  AUC: 19053.2 ng·h/mL
[3]
  AUC(0-t) at 32 h: 17600 ng·h/mL
Plasma [4]
  EC: 40.83 µM
Plasma [5]
  EC: >128 µg/mL
Plasma [6]
  2TT: >128 µg/mL
Coagulation factor X [7]
  IC50: 141 nM
Coagulation factor X [8]
  IC50: 725 nM
Plasma [9]
  IC50: 12200 nM
[10]
  Tmax: 2 h
[11]
  Cmax: 2040 ng/mL
[12]
  half-life: 6.1 h
[14]
  Vd: 0.058 L/kg
Rattus norvegicus [15]
  inhibition in vivo at 0.1 µmol/kg: 77.8%
Rattus norvegicus [16]
  inhibition in vivo at 0.03 µmol/kg: < 15%
Rattus norvegicus [17]
  inhibition in vivo at 0.1 µmol/kg: > 70%
Rattus norvegicus [18]
  inhibition in vivo at 0.3 µmol/kg: 93.1%

## CO[C@H]1O[C@H](COS(=O)(=O)[O-])[C@@H](O[C@@H]2O[C@@H](C(=O)[O-])[C@@H](O[C@H]3O[C@H](COS(=O)(=O)[O-])[C@@H](O[C@@H]4O[C@H](C(=O)[O-])[C@@H](O[C@H]5O[C@H](COS(=O)(=O)[O-])[C@@H](O)[C@H](OC)[C@H]5OS(=O)(=O)[O-])[C@H](OC)[C@H]4O)[C@H](OS(=O)(=O)[O-])[C@H]3OS(=O)(=O)[O-])[C@H](OC)[C@H]2OS(=O)(=O)[O-])[C@H](OS(=O)(=O)[O-])[C@H]1OS(=O)(=O)[O-].[Na+].[Na+].[Na+].[Na+].[Na+].[Na+].[Na+].[Na+].[Na+].[Na+].[Na+]
Rattus norvegicus [19]
  inhibition: Active
[2]
  AUC(0-inf): 15500 ng·h/mL
[3]
  AUC(0-t) at 32 h: 14200 ng·h/mL
Plasma [4]
  EC: 48.78 µM
Plasma [5]
  EC: >128 µg/mL
Plasma [6]
  2TT: >128 µg/mL
Coagulation factor X [7]
  IC50: 108 nM
Coagulation factor X [8]
  IC50: 788 nM
Plasma [9]
  IC50: 12500 nM
[10]
  Tmax: 1.5 h
[11]
  Cmax: 2020 ng/mL
[12]
  half-life: 6.2 h
[13]
  CL/F: 0.35 mL/min/kg
[14]
  Vd: 0.131 L/kg
Rattus norvegicus [15]
  inhibition in vivo at 0.1 µmol/kg: 56.9%
Rattus norvegicus [16]
  inhibition in vivo at 0.03 µmol/kg: 48.6%
Rattus norvegicus [17]
  inhibition in vivo at 0.1 µmol/kg: > 70%
Rattus norvegicus [18]
  inhibition in vivo at 0.3 µmol/kg: 89.5%
